# CHT PAM = allosterically activates the human high affinity choline transporter | CHT-expressing cells, membrane potential dye, choline EC20; hits give high values; LV-AA mutant CHT in HEK293 cells | AID 488977 | 0.49% of 310,000 active | B-score at 10 µM;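 active means initial fluorescence not abnormally high and integrated response B-score, plate-corrected, over 3 SD above library mean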
# Target sequence (Q9GZV3 whole entry, looked up): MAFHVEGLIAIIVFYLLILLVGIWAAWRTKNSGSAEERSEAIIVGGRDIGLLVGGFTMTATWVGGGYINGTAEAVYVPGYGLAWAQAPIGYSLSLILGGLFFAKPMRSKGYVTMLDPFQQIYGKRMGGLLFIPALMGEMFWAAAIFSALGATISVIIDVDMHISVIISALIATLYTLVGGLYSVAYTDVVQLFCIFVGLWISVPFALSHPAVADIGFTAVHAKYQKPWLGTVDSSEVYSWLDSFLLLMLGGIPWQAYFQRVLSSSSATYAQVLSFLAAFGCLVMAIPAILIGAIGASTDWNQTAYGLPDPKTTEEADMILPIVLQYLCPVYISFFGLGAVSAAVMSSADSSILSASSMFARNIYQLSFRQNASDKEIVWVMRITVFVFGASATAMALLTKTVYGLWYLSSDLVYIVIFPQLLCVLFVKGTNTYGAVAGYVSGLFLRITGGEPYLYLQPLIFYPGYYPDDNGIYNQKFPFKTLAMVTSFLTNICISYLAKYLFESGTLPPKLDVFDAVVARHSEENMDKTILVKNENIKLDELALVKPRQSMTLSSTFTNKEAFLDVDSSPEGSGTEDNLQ
# CHT block = inhibitors of human choline transporter CHT; CHT-expressing cells, membrane potential dye, choline response; hits give low values; Q9GZV3; B-score at 10 µM; 0.86% of 310,000 active;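 active means B-score over 3 SD under the library average, and starting fluorescence ratio not unusually high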;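 further: choline stimulus applied at its EC90 after an EC20 pre-addition; B-score computed on integrated fluorescence ratio after choline addition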
# Rad51 HR inh = blocks human Rad51 in homologous recombination. AID 1385. Q06609. inhibition, % at 10 µM. hRad51 DNA strand exchange, fluorescence dequenching. 0.085% of 200,000 active;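 active means inhibition above 40% at the single screening dose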;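 further: 0% = DMSO control wells and 100% = blanks with heterologous ssDNA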
#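 System: hRad51 filaments on single-stranded DNA; reagent: Fluorescein- and BHQ1-tagged 47-mer duplex; compound dosing: one concentration, 10 µM final; timing: filaments 15 min 37 °C, then compound 30 min; measured by: fluorescein emission 520 nm, excitation 485 nm; benchmarks: per-plate controls and blanks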
# KCC2 mod = modulators of human KCC2 chloride dependent transport. 2.2% of 190,000 active. B-score of Tl+ flux slope (higher = more flux/activation; lower = inhibition) at 10 µM. AID 1456. Q9H2X9. KCC2 cells, thallium flux FluoZin-2 fluorescence;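 active means thallium flux slope and its plate-corrected score both differing from the plate sample mean at a set confidence after two filtering rounds, in either direction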;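 further: slope of fluorescence scaled to starting intensity during 10 to 20 s after thallium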
# CHT block conf = confirmation of human choline transporter CHT inhibitors; CHT-expressing cells, choline membrane potential dye; LV-to-AA substituted CHT, HEK293 cells; 70% of 2,400 active; shares compounds with CHT block; AID 493221; CHT activity remaining % of control (hits give low values), % at 10 µM;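 active means choline transporter activity left, mean of duplicates at 10 µM, below buffer-only control mean minus 3 SD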;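 further: depolarization triggered by choline at its EC90 following an EC20 pre-addition; 0% = hemicholinium-3 full block and 100% = buffer-only control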
# HEK293 MPD ctr = counter-screen for CHT inhibitors: effect in parental HEK293 cells; shares compounds with CHT block; membrane potential dye, choline response; active = decrease or increase beyond buffer ±3SD; membrane potential ratio readout (active if shifted either direction beyond buffer ±3SD; no single direction) at 10 µM; 4% of 2,400 active;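 further: parental cells lack the transporter so any hit is non-specific; ratio is peak minus trough fluorescence over baseline after EC90 choline challenge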
# * marks the source's active call; other numbers are inactive results; i = inactive; · = no result given. In the library only some 2.6% were active in any assay of this set; here they are far more common.
SMILES,CHT PAM,CHT block,Rad51 HR inh,KCC2 mod,CHT block conf,HEK293 MPD ctr
COc1ccc(C2CC(=O)Oc3c(C(CCN4CCCCC4)c4ccc(N(C)C)cc4)c(OC)cc(OC)c32)cc1 (stereo unspecified),i,-5.9*,0.6,-0.0157,47.2%*,i
COC(=O)CSc1nc2sc3c(c2c(=O)n1-c1ccccc1)CCN(C)C3,i,i,2.7,·,·,·
NC(=O)CC(NC(=O)c1ccccc1)c1ccc(N2CCCCCC2)c([N+](=O)[O-])c1 (stereo unspecified),i,-8.6*,·,·,13.3%*,i
CS(=O)(=O)Nc1ccc(Oc2ncccn2)cc1,i,i,·,·,·,·
COc1cccc2sc(Nc3nnc(-c4ccc(F)cc4)o3)nc12,i,i,-1.8,·,·,·
COc1ccc(NC(=O)C2C3C=CC4(O3)C2C(=O)N(CCCN2CCCC(C)C2)C4C(=O)NC2CCCCC2)cc1 (stereo unspecified),i,i,·,·,·,·
O=C(COc1ccccc1-c1ccccc1)NNC(=O)NC1CCCCC1,i,-6.32*,·,-0.525,33.8%*,i
CC1=C(C(=O)N2CCCC(CCC(=O)NCc3ccccc3F)C2)OCCO1 (stereo unspecified),i,-6.09*,·,-0.335,i,i
CCN(CC(=O)NCc1cccs1)C(=O)c1cc(S(=O)(=O)NCc2ccccc2)ccc1C,i,i,·,·,·,·
COC(=O)CN(c1ccccc1)S(=O)(=O)c1cc(Br)ccc1OC,i,i,·,-2.31,·,·
COc1ccc(Cn2cnc3c([N+](=O)[O-])c(C)c(C)cc32)cc1,i,-9.43*,7.3,-0.0612,34.2%*,i
CC12CCC(C(=O)N(CSC(=S)N/N=C\c3ccccc3Cl)C1=O)C2(C)C (stereo unspecified),i,i,-8.1,·,·,·
NC(=O)CC(NC(=O)Cc1ccc(Br)cc1)c1ccc(N2CCN(c3ccccc3)CC2)c([N+](=O)[O-])c1 (stereo unspecified),i,i,-5.2,1.13,·,·
Cc1ccccc1NC(=O)N1CCc2ccccc2C1,i,-5.57*,-2.7,-0.417,i,i
Cc1cc(C)nc(NS(=O)(=O)c2ccc(NC(=O)C3(c4ccc([N+](=O)[O-])cc4)CCCC3)cc2)n1,i,i,2.1,-0.368,·,·
COc1ccc(-c2n[nH]c(=S)n2-c2ccccc2C)cc1,i,i,·,·,·,·
CCn1cc(/C=N/NS(=O)(=O)c2ccc(C)cc2)c(C)n1,i,i,·,0.0576,·,·
Cn1c(N)c(C(=O)COC(=O)CCC(=O)c2ccc(F)cc2)c(=O)n(C)c1=O,i,i,-4.2,-0.595,·,·
COc1ccc(C(=O)N(C)Cc2ccc(C)o2)cc1OC1CCN(C(C)C)CC1,i,-6.33*,·,·,29.6%*,i
O=C(c1ccccc1Br)N1CCCC(c2nc(-c3cccs3)no2)C1 (stereo unspecified),i,-6.31*,5.2,-1.8,i,i
Cc1cccc2cc3c(N)c(C(=O)Nc4ccc(N5CCOCC5)cc4)sc3nc12,i,i,-0.3,·,·,·
Cc1cc(Nc2cccc(Cl)c2)c2ccccc2n1,i,i,·,·,·,·
c1ccc(Cn2ccnc2SCc2nnc(-c3ccccc3)o2)cc1,i,-6.14*,5.4,0.0368,63.5%*,i
CC1CCN(S(=O)(=O)c2cc([N+](=O)[O-])ccc2Cl)CC1,i,i,-4.7,-0.141,·,·
Cc1ccccc1OCC(=O)NC1CCCCCCC1,i,i,·,·,·,·
SMILES,CHT PAM,CHT block,Rad51 HR inh,KCC2 mod,CHT block conf,HEK293 MPD ctr
COC(=O)C(C)Oc1ccc2c3c(c(=O)oc2c1)CCCCC3 (stereo unspecified),i,-5.16*,2.9,-0.556,i,i
CCN1CCn2c3c(c4cc(Cl)ccc42)CCCC31 (stereo unspecified),i,-5.76*,-13.8,·,70.2%*,i
COc1ccc(CCC(=O)N2c3ccccc3CC2C)cc1 (stereo unspecified),i,-5.44*,-3.7,-1.42,i,i
Cc1cccc(NC(=O)C2CCN(S(C)(=O)=O)CC2)c1C,i,-5.28*,·,·,i,i
c1ccc2c(c1)OCC(CNc1ncnc3sccc13)O2 (stereo unspecified),i,i,7.3,0.176,·,·
O=C(NNC1=C(C(=O)C(F)(F)F)CCC1)c1ccccc1O,i,-6.49*,3.2,-1.92,30.6%*,i
O=C(CSc1ccc(-c2nc3ccccc3[nH]2)cn1)Nc1ccc(S(=O)(=O)NC2CC2)cc1,i,-5.72*,-5.3,0.512,i,i
CCCCn1c(SCN2C(=O)c3ccccc3C2=O)nc2cc(S(N)(=O)=O)ccc21,·,·,9.4,0.362,·,·
CC(Cc1ccccn1)NC(=O)CCc1nnc(C2CCCCC2)o1 (stereo unspecified),i,i,·,-0.273,·,·
Cc1cc(OCc2cc(C(=O)NCCN3CCCCC3CO)no2)cc(C)c1Cl (stereo unspecified),i,-5.37*,·,·,48.8%*,i
O=C(Nc1cccc(CNCCc2c[nH]c3ccccc23)c1)c1ccccc1Cl,i,-6.28*,·,·,30.9%*,i
O=C(O)c1[nH]c2ccc(Cl)cc2c1CC(=O)N1CCN(c2ccccc2)CC1,i,-7.63*,3.6,0.268,36.5%*,i
CC(C)(CO)NCC(O)Cn1cc(C=O)c2ccccc21 (stereo unspecified),i,i,14.2,0.542,·,·
O=c1nc(-c2ccccc2)c2ccccc2[nH]1,i,i,5.5,-0.46,·,·
Cn1ncc2c(N3CCC(Cc4ccccc4)CC3)ncnc21,i,-6.64*,-7.8,-2.77,65.7%*,i
Cc1nc(-c2ccc(S(=O)(=O)N3CCCN(CCc4ccccc4)CC3)s2)cs1,i,-5.36*,2.5,-0.759,i,i
O=C(CCCN1C(=O)/C(=C\c2cccs2)SC1=S)NNC(=O)c1ccncc1,i,i,1.5,-0.207,·,·
C=CCSc1nc2ccccc2n1Cc1nnc(-c2cccs2)o1,i,-6.17*,-7.9,-0.335,59.5%*,i
O=C(CCCSc1nc2ccccc2[nH]1)N1CCN(c2ccccc2)CC1,i,-4.95*,-1.1,-0.732,58.3%*,i
COc1cccc(C(C(=O)NC(C)(C)C)N(Cc2ccc(F)cc2)C(=O)CCC(=O)Nc2cc(C)on2)c1OC (stereo unspecified),i,i,·,·,·,·
CC[n+]1c(/C=C/Nc2ccccc2)oc2ccc(OC)cc21,i,i,-77.3,-0.568,·,·
Cc1cccnc1NC(=O)c1ccc(S(=O)(=O)N2CC(C)OC(C)C2)cc1 (stereo unspecified),i,i,16.0,0.855,·,·
O=C(C1CC(=O)N(C2CCCC2)C1)N1CCC(Cc2ccccc2)CC1 (stereo unspecified),i,-5.77*,-6.4,·,55.3%*,i
CCCCc1c(O)c2ccccc2n(CCCC)c1=O,i,i,17.2,-0.736,·,·
O=C(c1ccc(S(=O)(=O)N2CCOCC2)cc1)N1CCN(c2ccccn2)CC1,i,i,·,0.793,·,·
CCn1cc(C(=O)NCCCN2CC(C)CC(C)C2)c(=O)c2cc(S(=O)(=O)N(C)C3CCCCC3)ccc21 (stereo unspecified),i,-4.98*,·,·,44.8%*,2.94*
COc1cccc(/C=C/C(=O)c2cccc([N+](=O)[O-])c2)c1,i,i,-35.2,-0.174,·,·
COc1ccc2[nH]c(=O)c(CN(Cc3cccs3)C(=S)Nc3ccccc3)cc2c1,i,-5.34*,·,-0.0307,i,i
CC(C)OP(=O)(OC(C)C)/C(C=O)=N\Nc1ccc([N+](=O)[O-])cc1,i,-8.43*,-1.0,0.114,i,i
